Assay results: ChEMBL document CHEMBL1275524, “Activities of antifungal agents against yeasts and filamentous fungi: assessment according to the methodology of the European Committee on Antimicrobial Susceptibility Testing” (2008)
Values after ≈ are worked out from the molar mass of the structure shown.

How the values were obtained:
[1] = test system: Fusarium oxysporum; experiment: Antifungal activity against Fusarium oxysporum; type: functional
[2] = test system: Aspergillus niger; experiment: Antifungal activity against Aspergillus niger; type: functional
[3] = test system: Trichosporon asahii; experiment: Antifungal activity against Trichosporon asahii by EUCAST method; type: functional
Outline: (§1)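 Nonfermentative yeasts were tested by the EUCAST microdilution recommendations with one change: plates were sealed and agitated at 350 rpm and 30°C for 48 h.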

[4] = test system: Candida tropicalis; experiment: Antifungal activity against Candida tropicalis; type: functional
Outline: (§2)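 Broth microdilution in flat-bottom plates in RPMI 1640 with 2% glucose; inoculum 0.5 × 105 to 2.5 × 10^5 CFU/ml. MICs were read spectrophotometrically at 24 h. AMB endpoint: ≥90% growth reduction vs drug-free control well. Azole and CPF endpoint: 50% reduction in optical density. MFC was taken as the lowest concentration giving 99% killing.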

[5] = test system: Cryptococcus gattii; experiment: Antifungal activity against Cryptococcus neoformans var. gattii; type: functional, Cryptococcus bacillisporus
Outline: (§3)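 EUCAST yeast microdilution, modified for nonfermentative yeasts: plates were sealed and agitated at 350 rpm and 30°C for 48 h.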

[6] = Antifungal activity against Cryptococcus neoformans var. neoformans by EUCAST method; type: functional; details: Cryptococcus deneoformans; outline: as §3
[7] = Antifungal activity against Rhinocladiella aquaspersa; type: functional
Outline: (§4)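 Dematiaceous fungi were tested by the EUCAST spore-forming mold reference procedure: flat-bottom microdilution plates, RPMI 1640 plus 2% glucose, inoculum 2 × 105 to 5 × 10^5 CFU/ml. Endpoints were read visually at 24 and 48 h. Polyenes and azoles: 100% growth reduction vs drug-free control. CPF: minimum effective concentration. Run in duplicate and repeated twice.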

[8] = test system: Pichia kudriavzevii; experiment: Antifungal activity against Candida krusei; type: functional
Outline: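 EUCAST broth microdilution for yeasts in flat-bottom plates, RPMI 1640 with 2% glucose, inoculum 0.5 × 105 to 2.5 × 10^5 CFU/ml. […] MFC is the lowest concentration giving 99% killing.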

[9] = test system: Curvularia lunata; experiment: Antifungal activity against Curvularia lunata; type: functional
[10] = test system: Curvularia lunata; experiment: Antifungal activity against Curvularia lunata by EUCAST method; type: functional; outline: as §4
[11] = test system: Absidia; experiment: Antifungal activity against Absidia species by EUCAST method; type: functional
[12] = test system: Mucor hiemalis; experiment: Antifungal activity against Mucor hiemalis; type: functional
[13] = test system: Rhizopus arrhizus; experiment: Antifungal activity against Rhizopus oryzae; type: functional
Outline: (§5)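 Broth microdilution following the EUCAST reference procedure for spore-forming moulds, in flat-bottom plates with RPMI 1640 plus 2% glucose. Inoculum was 2 × 10^5 to 5 × 10^5 CFU/ml. MICs were read visually at 24 and 48 h as 100% growth reduction versus a drug-free control for polyenes and azoles. MEC was used for caspofungin. Tests were run in duplicate and repeated twice.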

[14] = test system: Aspergillus flavus; experiment: Antifungal activity against Aspergillus flavus; type: functional
[15] = test system: Rhizomucor; experiment: Antifungal activity against Rhizomucor species by EUCAST method; type: functional; outline: as §5
[16] = test system: Lichtheimia corymbifera; experiment: Antifungal activity against Absidia corymbifera by EUCAST method; type: functional
[17] = test system: Meyerozyma guilliermondii; experiment: Antifungal activity against Candida guilliermondii by EUCAST method; type: functional; outline: as §2
[18] = test system: Rhizopus; experiment: Antifungal activity against Rhizopus species by EUCAST method; type: functional; outline: as §5
[19] = test system: Fusarium oxysporum; experiment: Antifungal activity against Fusarium oxysporum by EUCAST method; type: functional
[20] = test system: Absidia; experiment: Antifungal activity against Absidia species; type: functional
[21] = Antifungal activity against Rhizopus microsporus var. oligosporus; type: functional; outline: as §5
[22] = test system: Pichia kudriavzevii; experiment: Antifungal activity against Candida krusei by EUCAST method; type: functional; outline: as §2
[23] = test system: Trichosporon inkin; experiment: Antifungal activity against Trichosporon inkin; type: functional; outline: as §1
[24] = test system: Candida parapsilosis; experiment: Antifungal activity against Candida parapsilosis by EUCAST method; type: functional; details: Lodderomyces parapsilosis; outline: as §2
[25] = test system: Clavispora lusitaniae; experiment: Antifungal activity against Candida lusitaniae; type: functional; outline: as §2
[26] = test system: Lomentospora prolificans; experiment: Antifungal activity against Scedosporium prolificans; type: functional; outline: as §5
[27] = test system: Curvularia australiensis; experiment: Antifungal activity against Bipolaris australiensis by EUCAST method; type: functional; outline: as §4
[28] = test system: Talaromyces marneffei; experiment: Antifungal activity against Penicillium marneffei by EUCAST method; type: functional
[29] = Antifungal activity against Rhizopus microsporus var. oligosporus by EUCAST method; type: functional; outline: as §5
[30] = test system: Aspergillus fumigatus; experiment: Antifungal activity against Aspergillus fumigatus; type: functional
[31] = test system: Rhizomucor; experiment: Antifungal activity against Rhizomucor species; type: functional
[32] = test system: Penicillium sp.; experiment: Antifungal activity against Penicillium species by EUCAST method; type: functional
[33] = test system: Mucor; experiment: Antifungal activity against Mucor species; type: functional
[34] = test system: Nakaseomyces glabratus; experiment: Antifungal activity against Candida glabrata by EUCAST method; type: functional; outline: as §2
[35] = test system: Geotrichum candidum; experiment: Antifungal activity against Geotrichum candidum; type: functional

SMILES: C[C@@H]1[C@H](O)[C@@H](C)/C=C/C=C/C=C/C=C/C=C/C=C/C=C/[C@H](O[C@@H]2O[C@H](C)[C@@H](O)[C@H](N)[C@@H]2O)C[C@@H]2O[C@](O)(C[C@@H](O)C[C@@H](O)[C@H](O)CC[C@@H](O)C[C@@H](O)CC(=O)O[C@H]1C)C[C@H](O)[C@H]2C(=O)O [AMPHOTERICIN B]
- MFC [1]: 1 µg/mL (≈ 1.08 µM)
- MFC [2]: > 4 µg/mL
- MIC [3]: 1.5 µg/mL (≈ 1.62 µM)
- MFC [4]: 0.5 µg/mL (≈ 0.541 µM)
- MFC [5]: 1 µg/mL (≈ 1.08 µM)
- MIC [6]: 0.75 µg/mL (≈ 0.812 µM)
- MFC [7]: 1 µg/mL (≈ 1.08 µM)
- MFC [8]: 0.5 µg/mL (≈ 0.541 µM)
- MFC [9]: 1 µg/mL (≈ 1.08 µM)
- MIC [10]: 0.75 µg/mL (≈ 0.812 µM)
- MIC [11]: 0.8 µg/mL (≈ 0.866 µM)
- MFC [12]: 1 µg/mL (≈ 1.08 µM)
- MFC [13]: 4 µg/mL (≈ 4.33 µM)
- MFC [14]: > 4 µg/mL
- MIC [15]: 0.58 µg/mL (≈ 0.628 µM)
- MIC [16]: 1 µg/mL (≈ 1.08 µM)
- MIC [17]: 1 µg/mL (≈ 1.08 µM)
- MIC [18]: 2.08 µg/mL (≈ 2.25 µM)
- MIC [19]: 2.5 µg/mL (≈ 2.71 µM)
- MFC [20]: 1 µg/mL (≈ 1.08 µM)
- MFC [21]: 4 µg/mL (≈ 4.33 µM)
- MIC [22]: 0.51 µg/mL (≈ 0.552 µM)
- MFC [23]: 1 µg/mL (≈ 1.08 µM)
- MIC [24]: 0.3 µg/mL (≈ 0.325 µM)
- MFC [25]: 4 µg/mL (≈ 4.33 µM)
- MFC [26]: > 8 µg/mL
- MIC [27]: 1 µg/mL (≈ 1.08 µM)
- MIC [28]: 1.5 µg/mL (≈ 1.62 µM)
- MIC [29]: 1 µg/mL (≈ 1.08 µM)
- MFC [30]: 0.5 µg/mL (≈ 0.541 µM)
- MFC [31]: 1 µg/mL (≈ 1.08 µM)
- MIC [32]: 0.75 µg/mL (≈ 0.812 µM)
- MFC [33]: 1 µg/mL (≈ 1.08 µM)
- MIC [34]: 0.41 µg/mL (≈ 0.444 µM)
- MFC [35]: > 4 µg/mL
